Laboratory results from ChEMBL document CHEMBL2384936, “Synthesis and evaluation of antimicrobial activity of hydrazones derived from 3-oxido-1H-imidazole-4-carbohydrazides” (Eur J Med Chem, 2013).
Calls of active or inactive are those of the source.

Experiments:
Candida albicans = assay: Antifungal activity against Candida albicans ATCC 10231 assessed as growth inhibition at 1 to 600 ug/mL after 18 hrs by broth microdilution method; format: functional, organism-based
Pseudomonas aeruginosa = assay: Antibacterial activity against Pseudomonas aeruginosa NCTC 6249 assessed as growth inhibition at 1 to 600 ug/mL after 18 hrs by broth microdilution method; format: functional, organism-based
Proteus vulgaris = assay: Antibacterial activity against Proteus vulgaris ATCC 49990 assessed as growth inhibition at 1 to 600 ug/mL after 18 hrs by broth microdilution method; format: functional, organism-based
Escherichia coli = assay: Antibacterial activity against Escherichia coli NCTC 8192 assessed as growth inhibition at 1 to 600 ug/mL after 18 hrs by broth microdilution method; format: functional, organism-based
[1] = system: Staphylococcus epidermidis; assay: Antibacterial activity against Staphylococcus epidermidis ATCC 12228 assessed as growth inhibition at 1 to 600 ug/mL after 18 hrs by broth microdilution method; format: functional, organism-based
Staphylococcus aureus [2] = assay: Antibacterial activity against Staphylococcus aureus ATCC 6538 assessed as growth inhibition at 1 to 600 ug/mL after 18 hrs by broth microdilution method; format: functional, organism-based
Procedure, shortened: (§1)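 Frozen stocks (-80 °C, tryptic soy broth with 15% glycerol); S. aureus subcultured on blood agar and identified by catalase, coagulase and clumping factor. Inoculum at 0.5 McFarland. DMSO-dissolved compounds 1–600 µg/mL in Mueller–Hinton broth, 37 °C 18 h, OD600 read with and without compound. MIC = lowest concentration preventing growth; triplicates, per CLSI.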

Enterococcus faecalis = assay: Antibacterial activity against Enterococcus faecalis ATCC 29212 assessed as growth inhibition at 1 to 600 ug/mL after 18 hrs by broth microdilution method; format: functional, organism-based
Staphylococcus aureus [3] = assay: Antibacterial activity against Staphylococcus aureus ATCC 29213 assessed as growth inhibition at 1 to 600 ug/mL after 18 hrs by broth microdilution method; format: functional, organism-based; procedure, shortened: as §1
Proteus mirabilis = assay: Antibacterial activity against Proteus mirabilis ATCC 29906 assessed as growth inhibition at 1 to 600 ug/mL after 18 hrs by broth microdilution method; format: functional

Measured: Activity

C/C(=N\NC(=O)c1c(C)n(Cc2ccccc2)c[n+]1[O-])c1ccccc1
inactive: all assays above

COc1ccc(/C=N/NC(=O)c2c(C)n(Cc3ccccc3)c[n+]2[O-])cc1
inactive: all assays above

Cc1c(C(=O)N/N=C/c2ccc(N(C)C)cc2)[n+]([O-])cn1Cc1ccccc1
inactive: all assays above

Cc1c(C(=O)N/N=C/c2ccc([N+](=O)[O-])cc2)[n+]([O-])cn1Cc1ccccc1
inactive: all assays above

Cc1c(C(=O)N/N=C/c2ccccc2)[n+]([O-])cn1Cc1ccccc1
inactive: all assays above

Cc1c(C(=O)N/N=C/c2ccccc2O)[n+]([O-])cn1Cc1ccccc1
inactive: all assays above
